Published values pooled from the literature.
Each line is one published result; the experiments were not run side by side. pEC50, pIC50, pKd, pKi: −log10 of the molar value.
MTNR1A: Melatonin receptor type 1A (MTNR1A, Homo sapiens, UniProt P48039)
FLT3: Receptor-type tyrosine-protein kinase FLT3 (FLT3, Homo sapiens, UniProt P36888)

With `CCc1ccc2scc(CCNC(C)=O)c2c1` the pEC50 was 7.92 (MTNR1A; β-arrestin recruitment, agonist).
`CC(C)Nc1ccnc(Nc2cccc(-c3cnccn3)c2)n1` gave a pIC50 of 7.96 (FLT3; enzyme activity, inhibitor).
`Cc1cnc(-c2ccc(-c3ccc(NC(=O)Nc4c(F)cc(F)cc4F)cc3F)c3c2C(=O)NC3)[nH]1` gave a pKd of 7.74 (Tyrosine-protein kinase receptor Tie-1 (TIE1, Homo sapiens, UniProt P35590); binding, competition with immobilised ligand).
With `Cc1cc(Nc2cc3ncccc3c(N[C@@H]3C[C@H]4CC[C@@H](C3)N4CCC#N)n2)n[nH]1` the pKd was 7.40 (FLT3; binding, competition with immobilised ligand).
With `COc1cc2c(CCNC(C)=O)c[nH]c2cc1I` the pEC50 was 8.00 (MTNR1A; GTPγS binding, agonist, radiometric; cell membranes).
With `COC(=O)c1ccc(CSc2nnc(C3CC3)[nH]2)cc1` the pEC50 was 6.11 (MTNR1A; cAMP, agonist, luciferase).
With `c1ccc(-c2cccc(Nc3nccc(NC4CCCCC4)n3)c2)nc1` the pIC50 was 5.77 (FLT3; enzyme activity, inhibitor).
`COc1ccc2ncn(CCNC(C)=O)c2c1` has a pEC50 of 5.95 (MTNR1A; cAMP, agonist, TR-FRET).
With `COc1ccc(CN(C)C(=O)c2cc(F)c[nH]2)cc1O` the pEC50 was 7.68 (MTNR1A; cAMP, agonist, luciferase).
`Cc1cc2nc3c(=O)[nH]c(=O)nc-3n(C[C@H](O)[C@H](O)[C@H](O)COP(=O)(O)OP(=O)(O)OC[C@H]3O[C@@H](n4cnc5c(N)ncnc54)[C@H](O)[C@@H]3O)c2cc1C` gave a pKd of 7.52 (Annexin A7 (Homo sapiens, UniProt P20073); binding; lysate).
`COc1ccc(Br)c(CNc2cccnc2)c1` gave a pKi of 6.46 (MTNR1A; cell-free assay).
The pIC50 of `NC(=O)c1ccc(Nc2nccc(NC3CCCCC3)n2)cc1` is reported as 7.85 (FLT3; enzyme activity, inhibitor).
